In ChEMBL document CHEMBL5034008, “Diversity-Oriented A3-Macrocyclization for Studying Influences of Ring-Size and Shape of Cyclic Peptides: CD36 Receptor Modulators” (J Med Chem, 2021):
Non-standard residues stand in square brackets, D forms with d. Residues, ends and D or L forms follow the SMILES beside them. ξ: configuration not given here. *: point of attachment. X1 = CCCCCCCCCCCCCCCC(=O)OCC(C*)OC(=O)CCCCCCCCCCCCCCC; ξC = NC(CS)C(=O)O

Key:
[1] = target: Platelet glycoprotein 4 (Mus musculus) (UniProt Q08857); experiment: Modulation of CD36 receptor in mouse RAW 264.7 cells assessed as inhibition of R-FSL-1-induced NO production pretreated for 30 mins followed by R-FSL-1 stimulation measured after 1140 min by fluorescence plate reader assay; assay type: cell-based; conditions: RAW264.7, filed as modulator, time 1170.0 min
Summary of the method: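 RAW 264.7 cells seeded at 1.5 × 10^5 per well in DMEM with pen/strep. After 2 h, medium changed to DMEM with 0.2% BSA containing peptide. Cells stimulated with R-FSL-1 at 300 ng/mL for 19 h. Nitrite in 25 μL supernatant reacted with 0.5 μg 2,3-diaminonaphthalene in 50 mM phosphate pH 7.5, 15 min at room temperature in the dark, stopped with NaOH. Fluorescence read.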

[2] = target: Platelet glycoprotein 4 (Mus musculus) (UniProt Q08857); experiment: Modulation of CD36 receptor in mouse RAW 264.7 cells assessed as inhibition of R-FSL-1-induced TNFalpha production pretreated for 30 mins followed by R-FSL-1 stimulation measured after 4 hrs by ELISA; assay type: cell-based; conditions: RAW264.7, filed as modulator, time 4.5 hrs
Summary of the method: (§1)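 RAW 264.7 cells seeded at 1.5 × 10^5 per well and weaned overnight in DMEM with 1% pen/strep. Medium then changed to DMEM with 0.2% BSA. Cells pretreated 30 min with peptide at 10^-7 M, with linear [azaTyr4]-GHRP-6 as reference. Stimulated with R-FSL-1 at 300 ng/mL for 4 h at 37 °C. TNF-α or CCL-2 in supernatant measured by ELISA. Inhibition % = (FSL-1 − treated)/(FSL-1 − basal) × 100.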

Platelet glycoprotein 4 = Platelet glycoprotein 4 (Rattus norvegicus, UniProt Q07969); experiment: Displacement of [125I]-Tyr-Bpa-Ala-hexarelin from rat CD36 receptor in heart tissue membrane incubated for 60 mins by competitive receptor binding assay; assay type: cell membranes
Summary of the method: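 Rat heart membranes (50 μg) incubated in the dark with 250,000 cpm [125I]-Tyr-Bpa-Ala-hexarelin in 50 mM Tris-HCl pH 7.4, 2 mM EGTA, 0.05% bacitracin, with competitor at 0.1–10 μM; hexarelin as reference. Nonspecific binding defined with 50 μM peptide. 60 min at 22 °C, then UV photolysis at 365 nm for 15 min at 4 °C. Pellets resolved on 7.5% SDS-PAGE.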

[3] = target: Platelet glycoprotein 4 (Mus musculus) (UniProt Q08857); experiment: Modulation of CD36 receptor in mouse RAW 264.7 cells assessed as inhibition of R-FSL-1-induced TNFalpha production at competitive receptor binding assay IC50 concentration pretreated for 30 mins followed by R-FSL-1 stimulation measured after 19 hrs by ELISA relative to R-FSL-1; assay type: cell-based; design: scale not given: the % may be the effect or the level left; conditions: RAW264.7, time 19.5 hrs
[4] = target: Platelet glycoprotein 4 (Mus musculus) (UniProt Q08857); experiment: Modulation of CD36 receptor in mouse BMA3.1A7 cells assessed as inhibition of R-FSL-1-induced IL-1beta production […] measured after 4 hrs by ELISA; assay type: cell-based; conditions: filed as modulator, time 4.5 hrs
[5] = target: Platelet glycoprotein 4 (Mus musculus) (UniProt Q08857); experiment: Modulation of CD36 receptor in mouse RAW 264.7 cells assessed as inhibition of R-FSL-1-induced CCL-2 production pretreated for 30 mins followed by R-FSL-1 stimulation measured after 4 hrs by ELISA; assay type: cell-based; conditions: RAW264.7, filed as modulator, time 4.5 hrs; summary of the method: as §1
[6] = target: Platelet glycoprotein 4 (Mus musculus) (UniProt Q08857); experiment: Modulation of CD36 receptor in mouse RAW 264.7 cells assessed as inhibition of R-FSL-1-induced NO production at competitive receptor binding assay IC50 concentration pretreated for 30 mins followed by R-FSL-1 stimulation measured after 19 hrs by fluorescence plate reader assay relative to R-FSL-1; assay type: cell-based; design: scale not given: the % may be the effect or the level left
[7] = target: Platelet glycoprotein 4 (Mus musculus) (UniProt Q08857); experiment: Modulation of CD36 receptor in mouse BMA3.1A7 cells assessed as inhibition of R-FSL-1-induced IL-1beta production at competitive receptor binding assay IC50 concentration pretreated for 30 mins followed by R-FSL-1 stimulation measured after 4 hrs by ELISA relative to R-FSL-1; assay type: cell-based; design: scale not given: the % may be the effect or the level left; conditions: time 4.5 hrs
[8] = target: Platelet glycoprotein 4 (Mus musculus) (UniProt Q08857); experiment: Modulation of CD36 receptor in mouse RAW 264.7 cells assessed as inhibition of R-FSL-1-induced CCl-2 production at competitive receptor binding assay IC50 concentration pretreated for 30 mins followed by R-FSL-1 stimulation measured after 19 hrs by ELISA relative to R-FSL-1; assay type: cell-based; design: scale not given: the % may be the effect or the level left
[9] = RAW264.7, filed as modulator, time 19.5 hrs

Platelet glycoprotein 4, sequence (Q07969 whole entry): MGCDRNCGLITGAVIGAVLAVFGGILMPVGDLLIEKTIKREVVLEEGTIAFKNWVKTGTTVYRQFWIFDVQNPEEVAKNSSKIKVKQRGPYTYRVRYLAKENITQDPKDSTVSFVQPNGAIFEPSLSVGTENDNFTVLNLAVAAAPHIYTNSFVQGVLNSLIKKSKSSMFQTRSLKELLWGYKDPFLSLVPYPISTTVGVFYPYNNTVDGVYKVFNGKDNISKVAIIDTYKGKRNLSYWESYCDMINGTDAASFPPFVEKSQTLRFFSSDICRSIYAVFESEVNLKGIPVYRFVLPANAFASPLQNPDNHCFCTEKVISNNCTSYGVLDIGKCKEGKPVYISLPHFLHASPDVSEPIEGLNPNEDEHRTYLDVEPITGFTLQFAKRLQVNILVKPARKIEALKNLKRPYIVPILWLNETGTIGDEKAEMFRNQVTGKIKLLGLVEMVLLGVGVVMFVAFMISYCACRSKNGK
Platelet glycoprotein 4 (Mus musculus), sequence (Q08857 whole entry): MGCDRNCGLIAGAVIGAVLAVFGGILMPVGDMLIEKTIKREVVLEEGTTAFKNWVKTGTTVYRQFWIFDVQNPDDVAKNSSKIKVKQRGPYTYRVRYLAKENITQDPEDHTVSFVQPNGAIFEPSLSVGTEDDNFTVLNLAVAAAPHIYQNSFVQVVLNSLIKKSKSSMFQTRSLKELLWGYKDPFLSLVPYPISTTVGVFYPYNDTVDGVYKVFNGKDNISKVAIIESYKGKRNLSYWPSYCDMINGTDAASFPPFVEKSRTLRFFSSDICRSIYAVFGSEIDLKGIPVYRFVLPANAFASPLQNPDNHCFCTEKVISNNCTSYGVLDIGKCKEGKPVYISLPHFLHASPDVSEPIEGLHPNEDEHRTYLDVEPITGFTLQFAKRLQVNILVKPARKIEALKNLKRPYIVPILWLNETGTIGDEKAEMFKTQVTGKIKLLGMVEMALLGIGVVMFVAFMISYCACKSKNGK

| Compound | Activity [1] [µM] | Activity [2] [pmol] | IC50 (Platelet glycoprotein 4) [µM] | Activity [3] [%] | Activity [4] [pmol] | Activity [5] [pmol] | Activity ([6]; RAW264.7, time 1170.0 min) [%] | Activity ([7]; filed as modulator) [%] | Activity ([8]; RAW264.7, time 19.5 hrs) [%] | Activity ([6]; RAW264.7, filed as modulator, time 1170.0 min) [%] | Activity [7] [%] | Activity [8, 9] [%] |
| --- | --- | --- | --- | --- | --- | --- | --- | --- | --- | --- | --- | --- |
| CCCN1CCCC[C@@H](C(N)=O)NC(=O)[C@@H](Cc2ccccc2)NC(=O)[C@H](Cc2c[nH]c3ccccc23)NC(=O)[C@H](C)NC(=O)[C@@H](Cc2c[nH]c3ccccc23)NC(=O)N(NC(=O)[C@H](C)N)CCCC1 | 2.08 | 4110 | 2.26 | 21 | 312 | 802 | 36 |  | 34 |  | 29 |  |
| C[C@H](N)C(=O)NN1CC#CCN(CC2CC2)CCCC[C@@H](C(N)=O)NC(=O)[C@@H](Cc2ccccc2)NC(=O)[C@H](Cc2c[nH]c3ccccc23)NC(=O)[C@H](C)NC(=O)[C@@H](Cc2c[nH]c3ccccc23)NC1=O | 2.53 | 4620 | 3.06 | 8 | 366 | 984 | 14 |  | 21 |  | 13 |  |
| C=CCN1CC#CCN(NC(=O)[C@H](C)N)S(=O)(=O)N[C@H](Cc2c[nH]c3ccccc23)C(=O)N[C@@H](C)C(=O)N[C@@H](Cc2c[nH]c3ccccc23)C(=O)N[C@H](Cc2ccccc2)C(=O)N[C@H](C(N)=O)CCCC1 | 2.74 | 5120 | 10.2 | -4 | 378 | 969 | 4 |  | 15 |  | 6 |  |
| C=CCN1CC#CCN(NC(=O)[C@H](C)NC(C)=O)C(=O)N[C@H](Cc2c[nH]c3ccccc23)C(=O)N[C@@H](C)C(=O)N[C@@H](Cc2c[nH]c3ccccc23)C(=O)N[C@H](Cc2ccccc2)C(=O)N[C@H](C(N)=O)CCCC1 | 2.35 | 4040 |  | 22 | 304 | 707 | 23 |  |  |  | 32 | 45 |
| C=CCN1CC#CCN(NC(=O)[C@H](C)N)C(=O)N[C@@H](C)C(=O)N[C@@H](Cc2c[nH]c3ccccc23)C(=O)N[C@H](Cc2ccccc2)C(=O)N[C@H](C(N)=O)CC1 | 2.51 | 4850 | 10.2 | 3 | 389 | 954 | 15 |  | 17 |  | 6 |  |
| C=CCN1CC#CCN(NC(=O)[C@H](C)N)C(=O)N[C@H](Cc2c[nH]c3ccccc23)C(=O)N[C@@H](C)C(=O)N[C@@H](Cc2c[nH]c3ccccc23)C(=O)N[C@H](Cc2ccccc2)C(=O)N[C@H](C(N)=O)CCC1 | 2.52 | 4650 | 13.1 | 8 | 411 | 971 | 15 |  | 15 |  | 0 |  |
| C=CCN1CC#CCN(N)C(=O)N[C@H](Cc2c[nH]c3ccccc23)C(=O)N[C@@H](C)C(=O)N[C@@H](Cc2c[nH]c3ccccc23)C(=O)N[C@H](Cc2ccccc2)C(=O)N[C@H](C(N)=O)CCCC1 | 2.72 | 4900 | > 50 | 2 | 388 | 1040 | 5 |  | 6 |  | 7 |  |
| C=CCN1CC#CCN(NC(=O)[C@H](C)N)C(=O)N[C@H](Cc2c[nH]c3ccccc23)C(=O)N[C@@H](C)C(=O)N[C@@H](Cc2c[nH]c3ccccc23)C(=O)N[C@H](Cc2ccccc2)C(=O)N[C@H](C(N)=O)CCCC1 | 2.11 | 3940 | 0.1 | 25 | 253 | 672 | 35 | 46 |  |  |  | 50 |
| CCCN1CC#CCN(NC(=O)[C@H](C)N)C(=O)N[C@H](Cc2c[nH]c3ccccc23)C(=O)N[C@@H](C)C(=O)N[C@@H](Cc2c[nH]c3ccccc23)C(=O)N[C@H](Cc2ccccc2)C(=O)N[C@H](C(N)=O)CCCC1 | 2.75 | 4460 | 1.86 | 12 | 313 | 918 | 4 |  | 13 |  | 29 |  |

Further lines, results first:

| Activity [1] [µM] | Activity [2] [pmol] | IC50 (Platelet glycoprotein 4) [µM] | Activity [3] [%] | Activity [4] [pmol] | Activity [5] [pmol] | Activity ([6]; RAW264.7, time 1170.0 min) [%] | Activity ([7]; filed as modulator) [%] | Activity ([8]; RAW264.7, time 19.5 hrs) [%] | Activity ([6]; RAW264.7, filed as modulator, time 1170.0 min) [%] | Activity [7] [%] | Activity [8, 9] [%] | Compound |
| --- | --- | --- | --- | --- | --- | --- | --- | --- | --- | --- | --- | --- |
| 2.26 | 4180 | 4.75 | 19 | 271 | 857 | 27 | 41 | 28 |  |  |  | C=CCN1CC#CCN(NC(=O)[C@H](C)N)C(=O)N[C@H](Cc2c[nH]c3ccccc23)C(=O)N[C@@H](C)C(=O)N[C@@H](Cc2c[nH]c3ccccc23)C(=O)N[C@H](Cc2ccccc2)C(=O)N[C@H](C(N)=O)CC1 |
| 2.3 | 3840 |  | 27 | 291 | 758 |  |  | 39 | 25 | 35 |  | C=CCN1CC#CCN(NC(=O)[C@H](C)N)C(=O)N[C@@H](C)C(=O)N[C@@H](Cc2c[nH]c3ccccc23)C(=O)N[C@H](Cc2ccccc2)C(=O)N[C@H](C(N)=O)CCCC1 |
| 2.81 | 4760 | 22.8 | 5 | 381 | 1030 | 0 |  | 8 |  | 9 |  | C=CCN1CC#CCN(NC(=O)[C@H](C)N)C(=O)N[C@@H](C)C(=O)N[C@@H](Cc2c[nH]c3ccccc23)C(=O)N[C@H](Cc2ccccc2)C(=O)N[C@H](C(N)=O)CCC1 |
| 2.57 | 4820 | 9.05 | 3 | 312 | 903 | 12 |  | 23 |  | 9 |  | C[C@H](N)C(=O)NN1C/C=C\CN(CC2CC2)CCCC[C@@H](C(N)=O)NC(=O)[C@@H](Cc2ccccc2)NC(=O)[C@H](Cc2c[nH]c3ccccc23)NC(=O)[C@H](C)NC(=O)[C@@H](Cc2c[nH]c3ccccc23)NC1=O |
| 2.82 | 4970 |  |  | 410 | 1100 |  |  |  |  |  |  | CCCCCCCCCCCCCCCC(=O)OCC(CSCC(N)C(=O)NCC(=O)N[C@@H](CC(=O)O)C(=O)N1CCC[C@H]1C(=O)N[C@@H](CCCCN)C(=O)N[C@@H](Cc1cnc[nH]1)C(=O)N1CCC[C@H]1C(=O)N[C@@H](CCCCN)C(=O)N[C@@H](CO)C(=O)N[C@@H](Cc1ccccc1)C(=O)O)OC(=O)CCCCCCCCCCCCCCC (some centres not stated) (H-[ξC](X1)GDPKHPKSF-OH) |
| 2.45 | 4560 |  | 10 | 351 | 785 | 18 |  | 36 |  | 18 |  | C=CCN1CC#CCN(NC(C)=O)C(=O)N[C@H](Cc2c[nH]c3ccccc23)C(=O)N[C@@H](C)C(=O)N[C@@H](Cc2c[nH]c3ccccc23)C(=O)N[C@H](Cc2ccccc2)C(=O)N[C@H](C(N)=O)CCCC1 |
